Data reported in ChEMBL document CHEMBL5550192, “Discovery of first-in-class PROTACs targeting maternal embryonic leucine zipper kinase (MELK) for the treatment of Burkitt lymphoma” (RSC Med Chem, 2024).
Active and inactive are the calls of the source. The rule behind the calls is not given here.

Experiments:
Ramos [1] = assay: Upregulation of MELK mRNA level in human Ramos cells at 20 uM incubated for 24 hrs by qPCR analysis; assay type: functional, cell-based
Outline: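 Ramos cells in 6-well plates exposed to 20 μM compound or DMSO for 24 h. MELK mRNA measured by qPCR with MELK-specific primers. Relative expression by the 2^-ΔΔCt method, normalized to 18S mRNA (actin also stated as internal control). Run in triplicate.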

Ramos [2] = assay: Induction of apoptosis in human Ramos cells assessed as necrotic cells at 20 uM measured after 24 hrs by Annexin V-FITC and propidium iodide staining based flow cytometry analysis (reference value: 0.34%); assay type: functional
Outline: (§1)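 Ramos cells, 1×10^6 per well in 6-well plates, treated with compound or DMSO for 24 h. Washed in cold PBS, resuspended in Annexin V binding buffer, stained with Annexin V-FITC and propidium iodide. Populations quantified by flow cytometry.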

Ramos [3] = assay: Induction of apoptosis in human Ramos cells at 20 uM measured after 24 hrs by calcein-AM/propidium iodide staining based fluorescence microscopic analysis; assay type: functional, cell-based
Outline: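 Ramos cells, 2×10^5 per well in 12-well plates, exposed to compound or DMSO for 24 h. Washed in cold PBS, then stained with calcein-AM/propidium iodide working solution for 30 min at 37°C in the dark. Examined by fluorescence microscopy.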

[4] = Selectivity ratio of CC50 for human MDA-MB-231 cells to IC50 for human Ramos cells
[5] = target: T1, Protein cereblon/Maternal embryonic leucine zipper kinase (Homo sapiens, UniProt Q14680+Q96SW2); assay: PROTAC activity at CRBN/MELK in human Ramos cells assessed as induction of MELK degradation by immunoblot analysis; assay type: cell-based
Outline: (§2)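 Ramos cells in 12-well plates (1 mL medium) treated with compound at various concentrations. Lysed in 2X SDS sample buffer and boiled 15 min. Proteins resolved on 10% SDS-PAGE and transferred to PVDF. Probed with MELK, mTOR or p-mTOR antibodies, with β-actin/β-tubulin as loading controls. ECL detection, band densitometry, DC50 from nonlinear regression.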
Target sequence in this assay (Q14680 whole entry): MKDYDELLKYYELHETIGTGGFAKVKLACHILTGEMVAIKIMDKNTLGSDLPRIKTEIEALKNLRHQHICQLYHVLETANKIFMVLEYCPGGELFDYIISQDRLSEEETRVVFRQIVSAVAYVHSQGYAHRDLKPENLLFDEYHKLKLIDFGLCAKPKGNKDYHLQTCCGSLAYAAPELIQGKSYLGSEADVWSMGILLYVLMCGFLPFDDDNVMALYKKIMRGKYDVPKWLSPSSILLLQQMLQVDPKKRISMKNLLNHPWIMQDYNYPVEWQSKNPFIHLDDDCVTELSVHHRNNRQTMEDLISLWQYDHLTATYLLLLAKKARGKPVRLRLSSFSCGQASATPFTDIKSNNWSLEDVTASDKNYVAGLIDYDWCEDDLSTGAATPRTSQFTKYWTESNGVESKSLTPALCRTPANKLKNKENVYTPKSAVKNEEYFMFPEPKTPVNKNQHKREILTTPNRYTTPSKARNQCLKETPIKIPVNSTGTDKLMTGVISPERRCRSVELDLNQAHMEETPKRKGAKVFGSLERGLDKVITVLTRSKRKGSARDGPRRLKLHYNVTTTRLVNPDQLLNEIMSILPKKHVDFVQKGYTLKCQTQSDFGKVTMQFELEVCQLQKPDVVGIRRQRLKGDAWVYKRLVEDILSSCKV
Target sequence in this assay (Q96SW2 whole entry): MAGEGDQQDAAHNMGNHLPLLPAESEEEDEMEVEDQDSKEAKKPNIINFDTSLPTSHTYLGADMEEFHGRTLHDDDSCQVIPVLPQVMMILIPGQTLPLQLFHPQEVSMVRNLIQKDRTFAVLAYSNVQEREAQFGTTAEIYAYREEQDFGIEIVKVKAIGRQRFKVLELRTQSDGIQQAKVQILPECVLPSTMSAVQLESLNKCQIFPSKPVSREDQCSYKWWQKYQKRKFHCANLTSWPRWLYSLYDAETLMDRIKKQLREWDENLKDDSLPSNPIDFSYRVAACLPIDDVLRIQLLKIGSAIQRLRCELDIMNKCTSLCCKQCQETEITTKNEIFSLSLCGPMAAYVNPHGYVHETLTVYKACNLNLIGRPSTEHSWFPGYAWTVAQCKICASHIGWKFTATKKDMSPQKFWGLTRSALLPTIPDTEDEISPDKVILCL

[6] = target: T1, Protein cereblon/Maternal embryonic leucine zipper kinase; assay: PROTAC activity at CRBN/MELK in human Ramos cells assessed as degradation of MELK at 20 uM pretreated with MLN4924 followed by compound addition and measured after 24 hrs by immunoblot analysis; assay type: cell-based
Target sequence in this assay (Q14680 whole entry, looked up): as the sequence (Q14680 whole entry) above
Target sequence in this assay (Q96SW2 whole entry, looked up): as the sequence (Q96SW2 whole entry) above

MDA-MB-231 = assay: Cytotoxicity against human MDA-MB-231 cells assessed as inhibition of cell growth measured after 72 to 96 hrs by CCK-8 method; assay type: functional; conditions: time 72-96 hrs
Outline: (§3)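 MDA-MB-231 grown in DMEM with 10% FBS, 1% pen-strep, 1% NEAA and 50 μM 2-mercaptoethanol at 37°C, 5% CO₂. Plated at 3000 cells/well with compound diluted in medium from DMSO stock. Incubated 72–96 h, then CCK-8 added for 4 h. Absorbance read at 450 nm, normalized to DMSO-treated cells. EC50 from nonlinear regression.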

[7] = target: T1, Protein cereblon/Maternal embryonic leucine zipper kinase; assay: PROTAC activity at CRBN/MELK in human Ramos cells assessed as degradation of MELK by measuring half life at 20 uM measured for 48 hrs by Western blot analysis; assay type: cell-based
Target sequence in this assay (Q14680 whole entry, looked up): as the sequence (Q14680 whole entry) above
Target sequence in this assay (Q96SW2 whole entry, looked up): as the sequence (Q96SW2 whole entry) above

Ramos [8] = assay: Induction of cell cycle arrest in human Ramos cells assessed as accumulation of cells at G2/M phase at 10 uM measured after 24 hrs by propidium iodide staining based flow cytometry analysis; assay type: functional
Outline: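 Ramos cells exposed to compound or DMSO for 24 h, washed in cold PBS and fixed overnight in 70% ethanol. Stained with propidium iodide for 30 min at 37°C in the dark. Cell-cycle phase distribution determined by flow cytometry.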

HUVEC = assay: Cytotoxicity against human HUVEC cells at 4 uM measured after 24 hrs by tube formation assay; assay type: toxicity, cell-based
Outline: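 HUVEC, 3×10^4 cells/well, seeded on Matrigel-coated wells (Matrigel set 4 h at 37°C) in medium containing compound. Tubes imaged by optical microscopy and quantified by image analysis. Three independent experiments.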

[9] = target: T1, Protein cereblon/Maternal embryonic leucine zipper kinase; assay: PROTAC activity at CRBN/MELK in human Ramos cells assessed as inhibition of mTOR phosphorylation measured after 24 hrs Western blot analysis; assay type: cell-based; outline: as §2
Target sequence in this assay (Q14680 whole entry): as the sequence (Q14680 whole entry) above
Target sequence in this assay (Q96SW2 whole entry): as the sequence (Q96SW2 whole entry) above

[10] = target: T1, Protein cereblon/Maternal embryonic leucine zipper kinase; assay: PROTAC activity at CRBN/MELK in human Ramos cells assessed as induction of MELK degradation by immunoblot analysis relative to control; assay type: cell-based; outline: as §2
Target sequence in this assay (Q14680 whole entry, looked up): as the sequence (Q14680 whole entry) above
Target sequence in this assay (Q96SW2 whole entry, looked up): as the sequence (Q96SW2 whole entry) above

Ramos [11] = assay: Induction of apoptosis in human Ramos cells assessed as late apoptotic cells at 20 uM measured after 24 hrs by Annexin V-FITC and propidium iodide staining based flow cytometry analysis (reference value: 5.05%); assay type: functional; outline: as §1
DOHH-2 = assay: Upregulation of MELK mRNA level in human DOHH-2 cells at 20 uM incubated for 24 hrs by qPCR analysis; assay type: functional, cell-based
[12] = target: T1, Protein cereblon/Maternal embryonic leucine zipper kinase; assay: PROTAC activity at CRBN/MELK in human Ramos cells assessed as degradation of MELK at 20 uM pretreated with MG132 followed by compound addition and measured after 24 hrs by immunoblot analysis; assay type: cell-based
Target sequence in this assay (Q14680 whole entry, looked up): as the sequence (Q14680 whole entry) above
Target sequence in this assay (Q96SW2 whole entry, looked up): as the sequence (Q96SW2 whole entry) above

[13] = target: T1, Protein cereblon/Maternal embryonic leucine zipper kinase; assay: PROTAC activity at CRBN/MELK in human Ramos cells assessed as inhibition of mTOR phosphorylation at upto 64 uM measured after 24 hrs Western blot analysis; assay type: cell-based; outline: as §2
Target sequence in this assay (Q14680 whole entry, looked up): as the sequence (Q14680 whole entry) above
Target sequence in this assay (Q96SW2 whole entry, looked up): as the sequence (Q96SW2 whole entry) above

Ramos [14] = assay: Cytotoxicity against human Ramos cells assessed as inhibition of cell growth measured after 72 to 96 hrs by CCK-8 method; assay type: functional, cell-based
Outline: as §3, with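 “Ramos” for “MDA-MB-231”, “RPMI 1640” for “DMEM”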

[15] = target: T1, Protein cereblon/Maternal embryonic leucine zipper kinase; assay: PROTAC activity at CRBN/MELK in human Ramos cells assessed as residual activity at 5 uM measured after 48 hrs by immunoblot analysis relative to control; assay type: cell-based
Target sequence in this assay (Q14680 whole entry, looked up): as the sequence (Q14680 whole entry) above
Target sequence in this assay (Q96SW2 whole entry, looked up): as the sequence (Q96SW2 whole entry) above

Ramos [16] = assay: Induction of apoptosis in human Ramos cells assessed as early apoptotic cells at 20 uM measured after 24 hrs by Annexin V-FITC and propidium iodide staining based flow cytometry analysis (reference value: 9.69%); assay type: functional; outline: as §1
Ramos [17] = assay: Induction of apoptosis in human Ramos cells assessed as viable cells at 20 uM measured after 24 hrs by Annexin V-FITC and propidium iodide staining based flow cytometry analysis (reference value: 84.9%); assay type: functional; conditions: read-out: Activity; outline: as §1

CC(C)COc1cnccc1-c1cnn(-c2ccc(N3CCN(Cc4cn(CCOCCOCCNc5ccc6c(c5)C(=O)N(C5CCC(=O)NC5=O)C6=O)nn4)CC3)cc2)c1 (centres undefined)
Activity (Ramos [1]): Active | Activity (Ramos [2]): 0.25% | Activity (Ramos [3]): Active | Ratio CC50/IC50 [4]: 7.6 | DC50 [5]: 2.1 µM | Activity [6]: inactive | CC50 (MDA-MB-231): 13.8 µM | T1/2 [7]: < 3 h | Activity (Ramos [8]): Active | Activity (HUVEC): Non-Toxic | EC50 [9]: 2.3 µM | Emax [10]: 91.6% | Activity (Ramos [11]): 12.8% | Activity (DOHH-2): Active | Activity [12]: inactive | Activity [13]: Active | EC50 (Ramos [14]): 1.8 µM | Activity [15]: 14.3% | Activity (Ramos [16]): 42.1% | viability at 20 µM (Ramos [17]): 44.9%

CC(C)COc1cnccc1-c1cnn(-c2ccc(N3CCN(Cc4cn(CCOCCOCCOCCOCCNc5ccc6c(c5)C(=O)N(C5CCC(=O)NC5=O)C6=O)nn4)CC3)cc2)c1 (centres undefined)
DC50 [5]: < 5 µM | Activity [15]: 42.7%

CN1CCN(c2ccc(-n3cc(-c4ccncc4OCC4CCNCC4)cn3)cc2)CC1
Ratio CC50/IC50 [4]: 0.7 | CC50 (MDA-MB-231): 2.3 µM | IC50 (Ramos [14]): 3.4 µM

CC(C)COc1cnccc1-c1cnn(-c2ccc(N3CCN(Cc4cn(CCOCCOCCOCCNc5ccc6c(c5)C(=O)N(C5CCC(=O)NC5=O)C6=O)nn4)CC3)cc2)c1 (centres undefined)
DC50 [5]: < 5 µM | Activity [15]: 49.6%

CC(C)COc1cnccc1-c1cnn(-c2ccc(N3CCN(Cc4cn(CCCCCCCNc5ccc6c(c5)C(=O)N(C5CCC(=O)NC5=O)C6=O)nn4)CC3)cc2)c1 (centres undefined)
DC50 [5]: < 5 µM | Activity [15]: 37.7%

COc1cc(-c2cn[nH]c2)ccc1C(=O)Nc1ccc2c(c1)CCNCC2
Ratio CC50/IC50 [4]: 0.9 | CC50 (MDA-MB-231): 7.9 µM | IC50 (Ramos [14]): 9.1 µM

CC(C)COc1cnccc1-c1cnn(-c2ccc(N3CCN(Cc4cn(CCOCCNc5ccc6c(c5)C(=O)N(C5CCC(=O)NC5=O)C6=O)nn4)CC3)cc2)c1 (centres undefined)
DC50 [5]: < 5 µM | Activity [15]: 49.3%
